Results taken from ChEMBL document CHEMBL4196059, “Design, synthesis, and biological evaluation of stable β6.3-Helices: Discovery of non-hemolytic antibacterial peptides” (Eur J Med Chem, 2018).
Calls of active or inactive are those of the source. No cut-off for these calls is given here.

What was measured:
[1] = system: Klebsiella pneumoniae; assay: Antibacterial activity against multidrug-resistant Klebsiella pneumoniae ATCC 700603 after 18 hrs by non-binding surface 96-well plate-based method; format: functional
How it was run: (§1)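 Strains grown in cation-adjusted Mueller Hinton broth at 37 °C for 12 h, diluted 40-fold and regrown 1.5–3 h to mid-log. Inoculum was 5×10^5 CFU/mL in 12-point dose response, in non-binding surface or polystyrene plates, in duplicate. Plates stood at 37 °C for 18 h. MIC was read by OD600.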

[2] = system: Acinetobacter baumannii; assay: Antibacterial activity against Acinetobacter baumannii ATCC 19606 after 18 hrs by non-binding surface 96-well plate-based method; format: functional; how it was run: as §1
[3] = system: Acinetobacter baumannii; assay: Antibacterial activity against Acinetobacter baumannii ATCC 19606 after 18 hrs by polystyrene 96-well plate-based method; format: functional
How it was run: (§2)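 Cultured in cation-adjusted Mueller Hinton broth at 37 °C for 12 h, diluted 40-fold and grown 1.5–3 h to mid-log. Seeded at 5×10^5 CFU/mL over a 12-point dose response in non-binding surface and polystyrene 96-well plates, duplicates (n=2). Incubated static at 37 °C for 18 h. MIC read from OD600 light scattering; colistin and vancomycin as standards.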

[4] = system: Escherichia coli; assay: Antibacterial activity against Escherichia coli ATCC 25922 after 18 hrs by non-binding surface 96-well plate-based method; format: functional; how it was run: as §2
[5] = system: Escherichia coli; assay: Antibacterial activity against Escherichia coli ATCC 25922 after 18 hrs by polystyrene 96-well plate-based method; format: functional; how it was run: as §1
[6] = system: Klebsiella pneumoniae; assay: Antibacterial activity against multidrug-resistant Klebsiella pneumoniae ATCC 700603 after 18 hrs by polystyrene 96-well plate-based method; format: functional; how it was run: as §1
[7] = system: Cryptococcus neoformans; assay: Growth inhibition of Cryptococcus neoformans H99 ATCC 208821 at 32 ug/ml after 24 hrs by resazurin dye-based microspectrophotometric assay; format: functional; details: var. grubii H99 ATCC 208821, 24 h, read-out: GI
How it was run: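 Yeasts were grown 3 days on YPD agar at 30 °C, suspended from five colonies and diluted in YNB broth to a final 2.5×10^3 CFU/mL. Compound at a final 32 μg/mL; incubated 24 h at 35 °C without shaking. C. albicans was read at OD530. C. neoformans was read as OD600–570 after resazurin (0.001% final) and a further 2 h at 35 °C. Fluconazole was the standard.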

[8] = Hemolytic activity against human RBC at 25 uM after 1 hr by Drabkin's assay relative to control; format: ADME, cell-based, Erythrocyte; details: human red blood cells (erythrocytes), read-out: Activity
[9] = Hemolytic activity against human RBC at 6.25 uM after 1 hr by Drabkin's assay relative to control; format: ADME, cell-based, Erythrocyte; details: human red blood cells (erythrocytes), read-out: Activity
[10] = Hemolytic activity against human RBC at 3.125 uM after 1 hr by Drabkin's assay relative to control; format: ADME, cell-based, Erythrocyte; details: human red blood cells (erythrocytes), read-out: Activity
[11] = system: Staphylococcus aureus; assay: Growth inhibition of methicillin-resistant Staphylococcus aureus ATCC 43300 at 32 ug/ml after 18 hrs; format: functional; details: ATCC 43300, 18 h, read-out: GI
How it was run: (§3)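 Mid-log cultures in cation-adjusted Mueller Hinton broth were added at 5×10^5 CFU/mL to wells at a final compound concentration of 32 μg/mL. Plates stood at 37 °C for 18 h. Growth was read by OD600, and % inhibition was computed against media-only and untreated-bacteria controls.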

[12] = Hemolytic activity against human RBC at 12.5 uM after 1 hr by Drabkin's assay relative to control; format: ADME, cell-based, Erythrocyte; details: human red blood cells (erythrocytes), read-out: Activity
[13] = biological target: Lipid bilayer; assay: Binding affinity to POPC vesicles by surface plasmon resonance spectroscopy
How it was run: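 SPR on a dextran chip carrying immobilized POPC liposomes, with running buffer of 10 mM HEPES and 100 mM KCl at pH 7.4. Peptides in PBS were flowed at 25 μL/min at 10–1000 μM, with reference-subtracted response units. KD and Rmax were fitted from maximum response versus concentration. Regeneration used 20 mM CHAPS followed by fresh liposomes.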

[14] = system: Acinetobacter baumannii; assay: Growth inhibition of Acinetobacter baumannii ATCC 19606 at 32 ug/ml after 18 hrs; format: functional; details: ATCC 19606 = CIP 70.34 = JCM 6841, 18 h, read-out: GI
How it was run: (§4)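 Mid-log cultures were prepared as above and seeded at 5×10^5 CFU/mL with compound at a final 32 μg/mL, then held static at 37 °C for 18 h. Growth was read as OD600. Percent inhibition was calculated against media-only and bacteria-only controls on the same plate.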

[15] = Hemolytic activity against human RBC at 0.78 uM after 1 hr by Drabkin's assay relative to control; format: ADME, cell-based, Erythrocyte; details: human red blood cells (erythrocytes), read-out: Activity
[16] = system: Klebsiella pneumoniae; assay: Growth inhibition of multidrug-resistant Klebsiella pneumoniae ATCC 700603 at 32 ug/ml after 18 hrs; format: functional; details: ATCC 700603, 18 h, read-out: GI; how it was run: as §3
[17] = Hemolytic activity against human RBC at 50 uM after 1 hr by Drabkin's assay relative to control; format: ADME, cell-based, Erythrocyte; details: human red blood cells (erythrocytes), read-out: Activity
[18] = system: Erythrocyte; assay: Hemolytic activity against human RBC after 1 hr by Drabkin's assay; format: ADME, cell-based
[19] = Hemolytic activity against human RBC at 0.39 uM after 1 hr by Drabkin's assay relative to control; format: ADME, cell-based, Erythrocyte; details: human red blood cells (erythrocytes), read-out: Activity
[20] = system: Escherichia coli; assay: Growth inhibition of Escherichia coli ATCC 25922 at 32 ug/ml after 18 hrs; format: functional; details: ATCC 25922, 18 h, read-out: GI; how it was run: as §4
[21] = system: Pseudomonas aeruginosa; assay: Growth inhibition of Pseudomonas aeruginosa ATCC 27853 at 32 ug/ml after 18 hrs; format: functional; details: ATCC 27853, 18 h, read-out: GI; how it was run: as §4
[22] = Hemolytic activity against human RBC at 1.56 uM after 1 hr by Drabkin's assay relative to control; format: ADME, cell-based, Erythrocyte; details: human red blood cells (erythrocytes), read-out: Activity
[23] = system: Candida albicans; assay: Growth inhibition of Candida albicans ATCC 90028 at 32 ug/ml after 24 hrs by OD530 light-scattering microspectrophotometric method; details: ATCC 90028, 24 h, read-out: GI
[24] = Induction of pore formation in DOPC vesicles at 20 uM after 3 hrs by carboxyfluorescein dye leakage assay; details: in the assay text read “after 3 mins” for “after 3 hrs”
How it was run: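 POPC or DOPC liposomes were hydrated in 10 mM HEPES, 100 mM KCl, pH 7.4, containing 50 mM carboxyfluorescein. Size was checked by dynamic light scattering, and vesicles were used at 2.2×10^10 per mL. Peptide at 20 μM was equilibrated with vesicles for 3 min, and dye leakage was measured.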

[25] = system: Lipid bilayer; assay: Induction of pore formation in POPC vesicles at 20 to 100 uM after 3 mins by carboxyfluorescein dye leakage assay
[26] = Induction of pore formation in DOPC vesicles at 20 uM after 3 mins by carboxyfluorescein dye leakage assay
[27] = system: Staphylococcus aureus; assay: Antibacterial activity against methicillin-resistant Staphylococcus aureus ATCC 43300 after 18 hrs by non-binding surface 96-well plate-based method; format: functional; how it was run: as §1
[28] = system: Staphylococcus aureus; assay: Antibacterial activity against methicillin-resistant Staphylococcus aureus ATCC 43300 after 18 hrs by polystyrene 96-well plate-based method; format: functional; how it was run: as §1
[29] = ATCC 19606 = CIP 70.34 = JCM 6841, 18 h
[30] = ATCC 19606 = CIP 70.34 = JCM 6841

Compound	inhibition of growth at 32 µg/mL [7]	hemolysis at 1 h, 25 µM [8]	hemolysis at 1 h, 6.25 µM [9]	hemolysis at 1 h, 3.125 µM [10]	inhibition of growth at 32 µg/mL [11]	hemolysis at 1 h, 12.5 µM [12]	Kd [13]	Rmax [13]	inhibition of growth at 32 µg/mL [14]	hemolysis at 1 h, 0.78 µM [15]	inhibition of growth at 32 µg/mL [16]	hemolysis at 1 h, 50 µM [17]	Activity [18]	hemolysis at 1 h, 0.39 µM [19]	inhibition of growth at 32 µg/mL [20]	inhibition of growth at 32 µg/mL [21]	hemolysis at 1 h, 1.56 µM [22]	inhibition of growth at 32 µg/mL [23]	Activity [24]	further results
CN[C@H](CC(C)C)C(=O)N[C@H]1C(=O)N[C@@H](CC(N)=O)C(=O)N[C@H]2C(=O)N[C@H]3C(=O)N[C@H](C(=O)N[C@H](C(=O)O)c4cc(O)cc(O)c4-c4cc3ccc4O)[C@H](O)c3ccc(c(Cl)c3)Oc3cc2cc(c3O[C@@H]2O[C@H](CO)[C@@H](O)[C@H](O)[C@H]2O[C@H]2C[C@](C)(N)[C@H](O)[C@H](C)O2)Oc2ccc(cc2Cl)[C@H]1O [VANCOMYCIN]	–	–	–	–	–	–	–	–	–	–	–	–	–	–	–	–	–	–	–	MIC ([1]; ATCC 700603, 18 h): > 32 µg/mL; MIC [2, 29]: > 32 µg/mL; MIC [3, 29]: > 32 µg/mL; MIC ([4]; ATCC 25922, 18 h): > 32 µg/mL; MIC ([5]; ATCC 25922, 18 h): > 32 µg/mL; MIC ([6]; ATCC 700603, 18 h): > 32 µg/mL
CC(C)(C)OC(=O)[C@@H]1CCCN1C(=O)N1CCCN1C(=O)[C@@H]1CCCN1C(=O)N1CCCN1C(=O)[C@@H]1CCCN1C(=O)N1CCCN1C(=O)[C@@H]1CCCN1C(=O)N1CCCN1C(=O)[C@@H]1CCCN1C(=O)N1CCCN1C(=O)[C@@H]1CCCN1C(=O)N1CCCN1C(=O)[C@@H]1CCCN1C(=O)N1CCCN1C(=O)[C@@H]1CCCN1C(=O)N1CCCN1C(=O)OCc1ccccc1	-8.19%	-0.41%	-0.37%	-0.12%	20.5%	-0.04%	2580 µM	2640	15.9%	0.04%	-1.93%	-0.73%	Dose-dependent effect	0.08%	-1.93%	-6.76%	-0.24%	5.75%	inactive	–
CC(C)(C)OC(=O)N1CCC[C@H]1C(=O)N1CCCN1C(=O)N1CCC[C@H]1C(=O)N1CCCN1C(=O)N1CCC[C@H]1C(=O)N1CCCN1C(=O)N1CCC[C@H]1C(=O)N1CCCN1C(=O)N1CCC[C@H]1C(=O)N1CCCN1C(=O)N1CCC[C@H]1C(=O)N1CCCN1C(=O)N1CCC[C@H]1C(=O)N1CCCN1C(=O)N1CCC[C@H]1C(=O)N1CCCN1C(=O)OCc1ccccc1	-3.43%	-0.23%	-0.11%	0.02%	20.7%	-0.17%	440 µM	632	17.8%	0.15%	5.27%	-0.42%	Dose-dependent effect	-0.04%	5.27%	-8.18%	-0.04%	2.92%	inactive	–
O=C(NCCO)[C@@H]1CCCN1C(=O)N1CCCN1C(=O)[C@@H]1CCCN1C(=O)N1CCCN1C(=O)[C@@H]1CCCN1C(=O)N1CCCN1C(=O)[C@@H]1CCCN1C(=O)N1CCCN1C(=O)[C@@H]1CCCN1C(=O)N1CCCN1C(=O)[C@@H]1CCCN1C(=O)N1CCCN1C(=O)[C@@H]1CCCN1C(=O)N1CCCN1C(=O)[C@@H]1CCCN1C(=O)N1CCCN1C(=O)OCc1ccccc1	-4.06%	-0.04%	-0.11%	0.15%	11.8%	-0.04%	373 µM	601	36.2%	0.15%	11.3%	-0.04%	Dose-dependent effect	-0.04%	11.3%	-2.74%	0.02%	4.99%	–	Activity [25]: inactive; Activity [26]: 13%
COLISTIN	–	–	–	–	–	–	–	–	–	–	–	–	–	–	–	–	–	–	–	MIC [1]: 0.06 µg/mL; MIC [27]: > 32 µg/mL; MIC [2, 30]: 0.06 to 0.125 µg/mL; MIC [28]: > 32 µg/mL; MIC [3, 30]: 1 µg/mL; MIC [4]: 0.016 µg/mL; MIC [5]: 0.125 µg/mL; MIC [6]: 0.25 µg/mL
